Series [1] can be described thus: Apparent partition coefficients was determined at a pH 7.4 by using the capacity factors of RP-HPLC. In kind it is physicochemical. Conditions: octanol/water. In short, it runs like this: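 Tetraester log Papp estimated from RP-HPLC capacity factors (k'); C8 reversed-phase column, mobile phase 20 mM phosphate buffer pH 6.0/methanol 30:70 v/v; value reported for pH 7.4.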

A short description of series [2]: Hydrolysis half life at pH 7.4 against 50 mM phosphate buffer was determined. In kind it is ADME. In short, it runs like this:
(§1)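 Chemical hydrolysis: compound (initial 0.9–1.8 mM) in preheated 50 mM phosphate buffer, μ = 0.15, pH 5.0 or 7.4, held at 37 °C. Samples taken at intervals and analysed by HPLC; kobs and t1/2 derived.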

Another series is filed under the species Oryctolagus cuniculus. Description: Binding constant (Kobs) against 10% rabbit liver homogenate was determined. The format is ADME. In short, it runs like this: (§2)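 Rabbit liver homogenized in ~4 vol isotonic phosphate buffer pH 7.4, spun 9000g 90 min 4 °C, supernatant stored −80 °C. Compound in 1 vol isotonic buffer plus 1 vol preheated 20% homogenate (10% final; initial 1.6–1.8 mM), 37 °C. Samples methanol-deproteinized and analysed by HPLC; kobs and t1/2 derived.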

Series [3] in a line: Hydrolysis half life at pH 5.0 against 50 mM phosphate buffer was determined. In kind it is ADME. In short, it runs like this: as §1
Series [4] can be described thus: Binding affinity (Kobs) at a pH 5.0 against 50 mM phosphate buffer was determined. The essentials:
as §1

Series [5] in a line: Hydrolysis half life against 80% human serum was determined. In kind it is ADME. The essentials: (§3)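 Compound dissolved in 1 vol phosphate buffer (50 mM, μ = 0.15, pH 7.4, 37 °C), then 4 vol preheated human serum added (80% serum; initial 1.4–1.7 mM); 37 °C water bath. Samples taken at intervals, deproteinized with equal volume methanol, centrifuged; supernatant dried and redissolved in mobile-phase buffer, or injected directly if labile. HPLC; kobs and t1/2 derived.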

For the next series, the species on record is Homo sapiens. Description: Binding affinity (Kobs) against 80% human Serum esterase was determined. In short, it runs like this: as §3
Series [6] can be described thus: (§4) Hydrolysis half life against 10% rabbit liver homogenate was determined. In kind it is tissue-based. The essentials: as §2
Series [7] is described as follows: Binding affinity (Kobs) at a pH 7.4 against 50 mM phosphate buffer was determined. In short, it runs like this:
as §1

The nature of series [8]: as §4. The format is ADME, organism-based, Oryctolagus cuniculus. The essentials:
as §2

This is an account of results in ChEMBL document CHEMBL1132494, “Bisphosphonate prodrugs: synthesis and in vitro evaluation of novel acyloxyalkyl esters of clodronic acid” (J Med Chem, 1999).

For orientation: chromatographic logD means a lipophilicity value derived from retention on a column. For `CC(C)(C)C(=O)OCOP(=O)(OCOC(=O)C(C)(C)C)C(Cl)(Cl)P(=O)(OCOC(=O)C(C)(C)C)OCOC(=O)C(C)(C)C`, in series [1], the chromatographic logD was found to be 7.4.
By half-life is commonly meant how long it takes for the measured level to halve. The low end stands for fast loss, the high end for slow loss. As to `CC(C)(C)C(=O)OCOP(=O)(O)C(Cl)(Cl)P(=O)(OCOC(=O)C(C)(C)C)OCOC(=O)C(C)(C)C`, the half-life is 1.7 h in [2], 1.65 h in series [3] and 1.3 h in series [5]. This molecule came in with a K obs in the series filed under Oryctolagus cuniculus of 0.65 min⁻¹. For the same molecule, the figures for the k obs (in [4]; in the series filed under Homo sapiens; in [7]) were 0.000117 s⁻¹, 0.000149 s⁻¹ and 0.000113 s⁻¹, respectively. The T1/2 in series [6] turned out to be 1.1 min. Further, the chromatographic logD in series [1] worked out at 1.56.
`C1CCNCC1.C1CCNCC1.CC(C)(C)C(=O)OCOP(=O)(O)C(Cl)(Cl)P(=O)(O)OCOC(=O)C(C)(C)C`: the half-life in series [2] came out at 0.783 h; in [8], 0.233 h. This molecule had a K obs in the series listed under Oryctolagus cuniculus of 0.51 min⁻¹. In series [7], this molecule came in with a k obs of 1.67e-07 s⁻¹. Besides, the chromatographic logD in series [1] is -2.13.
